Measured values published in ChEMBL document CHEMBL1949664, “Epiminocyclohepta[b]indole analogs as 5-HT6 antagonists” (Bioorg Med Chem Lett, 2012).

How the values were obtained:
[1] = target: T1, 5-hydroxytryptamine receptor 6 (Homo sapiens, UniProt P50406); assay: Displacement of [3H]LSD from human 5-HT6 serotonin receptor by scintillation proximity assay
Caco-2 [2] = assay: (§1) Permeability from apical to basolateral side of human Caco2 cells; type: ADME, cell-based
In short: (§2)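 Caco-2 monolayers; apical-to-basolateral flux reported as ×10^-6 cm/s.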

Liver microsomes [3] = assay: (§3) Stability in rat liver microsomes assessed as compound remaining after 1 hr; type: ADME, Microsome; settings: microsomes, 1 h
In short: (§4)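 Rat liver microsomes; percent parent compound remaining after 1 h incubation.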

Liver microsomes [4] = assay: (§5) Stability in human liver microsomes assessed as compound remaining after 1 hr; type: ADME, Microsome; settings: microsomes, 1 h
In short: (§6)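 Human liver microsomes; percent parent compound remaining after 1 h incubation.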

[5] = target: T1, 5-hydroxytryptamine receptor 6; assay: Agonist activity at human 5-HT6 serotonin receptor expressed in CHO-1 cells assessed as cAMP production relative to 5-hydroxytryptamine; type: functional, cell-based; design: concentration or dose not given beside the values
Caco-2 [6] = assay: (§7) Efflux ratio of permeability from basolateral to apical side over apical to basolateral side in human Caco2 cells; type: ADME, cell-based
[7] = Volume of distribution at steady state in Sprague-Dawley rat at 2 mg/kg, iv; type: ADME, organism-based; design: dose 2 mg/kg, route intravenous; settings: in vivo, read-out: Vdss
[8] = Oral bioavailability in Sprague-Dawley rat at 2 mg/kg; type: ADME, organism-based; settings: in vivo
Rattus norvegicus [9] = assay: Ex vivo 5-HT6 serotonin receptor occupancy in Sprague-Dawley rat brain at 90 mg/kg after 24 hrs using [125I][…] by autoradiography; type: functional
In short: (§8)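 Sprague Dawley rats dosed at 10, 30 or 90 mg/kg, brains taken at 6 or 24 h. Caudate putamen sections incubated with [125I]SB258585 alone (total) or plus methiothepin (non-specific); β-imager read-out. Two determinations per animal, 5 animals per dose group; specific binding expressed relative to vehicle controls.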

[10] = Clearance in Sprague-Dawley rat at 2 mg/kg, iv; type: ADME, organism-based; design: dose 2 mg/kg, route intravenous; settings: in vivo
[11] = Tmax in Sprague-Dawley rat at 10 mg/kg, po; type: ADME, organism-based; design: dose 10 mg/kg, route oral; settings: in vivo
[12] = Ratio of drug level in brain to plasma in Sprague-Dawley rat at 10 mg/kg, po after 6 hrs; type: ADME, organism-based; design: dose 10 mg/kg, route oral; settings: read-out: BPR
Rattus norvegicus [13] = assay: Ex vivo 5-HT6 serotonin receptor occupancy in Sprague-Dawley rat brain at 10 mg/kg after 6 hrs using [125I][…] by autoradiography; type: functional; in short: as §8
[14] = Half life in Sprague-Dawley rat at 10 mg/kg, po; type: ADME, organism-based; design: dose 10 mg/kg, route oral; settings: in vivo
Rattus norvegicus [15] = assay: Ex vivo 5-HT6 serotonin receptor occupancy in Sprague-Dawley rat brain at 30 mg/kg after 24 hrs using [125I][…] by autoradiography; type: functional; in short: as §8
[16] = Cmax in Sprague-Dawley rat at 10 mg/kg, po; type: ADME, organism-based; design: dose 10 mg/kg, route oral; settings: in vivo
Rattus norvegicus [17] = assay: Ex vivo 5-HT6 serotonin receptor occupancy in Sprague-Dawley rat brain at 10 mg/kg after 24 hrs using [125I][…] by autoradiography; type: functional; in short: as §8
Rattus norvegicus [18] = assay: Ex vivo 5-HT6 serotonin receptor occupancy in Sprague-Dawley rat brain at 30 mg/kg after 6 hrs using [125I][…] by autoradiography; type: functional; in short: as §8
[19] = Tmax (0 to 6 hrs) in Sprague-Dawley rat at 30 mg/kg, po; type: ADME, organism-based; design: dose 30 mg/kg, route oral; settings: in vivo
[20] = Oral bioavailability in Sprague-Dawley rat at 10 mg/kg; type: ADME, organism-based; settings: in vivo
[21] = AUC (0 to infinity) in Sprague-Dawley rat at 10 mg/kg, po; type: ADME, organism-based; design: time infinity, dose 10 mg/kg, route oral; settings: plasma
[22] = Cmax (0 to 6 hrs) in Sprague-Dawley rat at 30 mg/kg, po; type: ADME, organism-based; design: dose 30 mg/kg, route oral; settings: in vivo
Rattus norvegicus [23] = assay: Ex vivo 5-HT6 serotonin receptor occupancy in Sprague-Dawley rat brain at 90 mg/kg after 6 hrs using [125I][…] by autoradiography; type: functional; in short: as §8
Rattus norvegicus [24] = organism: Rattus norvegicus; assay: Ex vivo 5-HT6 serotonin receptor occupancy in Sprague-Dawley rat brain after 6 hrs using [125I][…] by autoradiography; type: functional, organism-based; in short: as §8
[25] = target: T1, 5-hydroxytryptamine receptor 6; assay: Antagonist activity at human 5-HT6 serotonin receptor expressed in CHO-1 cells assessed as inhibition of 5-hydroxytryptamine-induced cAMP production; type: functional, cell-based
[26] = as §1; type: ADME, cell-based; settings: caco-2, read-out: permeability; in short: as §2
[27] = as §3; type: ADME, Microsome; settings: liver microsomes, read-out: Stability; in short: as §4
[28] = as §5; type: ADME, Microsome; settings: liver microsomes, read-out: Stability; in short: as §6
[29] = as §7; type: ADME, cell-based; settings: caco-2

T1 sequence (P50406 whole entry): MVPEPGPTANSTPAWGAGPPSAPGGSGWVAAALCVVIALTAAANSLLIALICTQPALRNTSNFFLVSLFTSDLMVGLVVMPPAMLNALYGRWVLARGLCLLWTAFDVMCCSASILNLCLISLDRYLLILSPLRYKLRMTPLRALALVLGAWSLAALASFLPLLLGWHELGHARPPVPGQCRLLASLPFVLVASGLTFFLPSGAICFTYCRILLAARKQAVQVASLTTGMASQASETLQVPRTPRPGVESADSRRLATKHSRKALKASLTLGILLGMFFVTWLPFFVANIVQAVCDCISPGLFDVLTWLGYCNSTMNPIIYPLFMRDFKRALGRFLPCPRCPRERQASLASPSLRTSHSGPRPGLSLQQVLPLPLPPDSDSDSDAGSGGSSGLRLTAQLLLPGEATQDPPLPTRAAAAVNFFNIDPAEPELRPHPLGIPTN

Cn1ccc(S(=O)(=O)c2ccc3c(c2)c2c(n3C)CC3CCC2N3)n1 (stereo unspecified)
Ki [1]: 1010 nM

Cn1c2c(c3cccc(S(=O)(=O)c4ccccc4)c31)C1CCC(C2)N1 (racemic)
Ki [1]: 814 nM

Cn1c2c(c3ccc(S(=O)(=O)c4ccccc4)cc31)C1CCC(C2)N1 (racemic)
Ki [1]: 131 nM

CCN1C2CCC1c1c(n(C)c3ccc(S(=O)(=O)c4ccccc4)cc13)C2 (racemic)
Ki [1]: 91 nM

O=S(=O)(c1ccccc1)c1ccc2[nH]c3c(c2c1)C1CCC(C3)N1 (racemic)
Ki [1]: 54 nM

Cn1c2c(c3cc(S(=O)(=O)c4cccc(F)c4)ccc31)C1CCC(C2)N1 (racemic)
Ki [1]: 4.1 nM

Cn1c2c(c3cc(S(=O)(=O)c4ccncc4)ccc31)C1CCC(C2)N1 (racemic)
Ki [1]: > 10000 nM

Cn1c2c(c3cc(S(=O)(=O)n4cccc4)ccc31)C1CCC(C2)N1 (racemic)
Ki [1]: 32 nM

Cn1c2c(c3cc(S(=O)(=O)c4csc5ccccc45)ccc31)C1CCC(C2)N1 (single isomer, unassigned) [listing 1 of 2 here]
permeability (Caco-2 [2]): 15.7 ×10⁻⁶ cm/s | Stability (Liver microsomes [3]): 80% | Stability (Liver microsomes [4]): 78%

Cn1c2c(c3cc(S(=O)(=O)c4csc5ccccc45)ccc31)C1CCC(C2)N1 (single isomer, unassigned) [listing 2 of 2 here]
Activity [5]: < 15%

Cn1c2c(c3cc(S(=O)(=O)c4cccc(Cl)c4)ccc31)C1CCC(C2)N1 (single isomer, unassigned; (+)) [listing 1 of 2 here]
permeability (Caco-2 [2]): 8.55 ×10⁻⁶ cm/s | Stability (Liver microsomes [3]): 72% | Stability (Liver microsomes [4]): 93% | Ratio (Caco-2 [6]): 4.4

Cn1c2c(c3cc(S(=O)(=O)c4cccc(C(F)(F)F)c4)ccc31)C1CCC(C2)N1 (single isomer, unassigned; (+)) [listing 1 of 2 here]
Vd [7]: 4.7 L/kg | permeability (Caco-2 [2]): 24.8 ×10⁻⁶ cm/s | bioavailability [8]: 91% | Activity (Rattus norvegicus [9]): 84% | clearance [10]: 5.7 mL/min/kg | Tmax [11]: 4 h | Stability (Liver microsomes [3]): 79% | Kp at 6 h [12]: 1.3 | Activity (Rattus norvegicus [13]): 60% | half-life [14]: 10 h | Stability (Liver microsomes [4]): 100% | Activity (Rattus norvegicus [15]): 74% | Cmax [16]: 916 ng/mL | Activity (Rattus norvegicus [17]): 48% | Activity (Rattus norvegicus [18]): 76% | Tmax [19]: 6 h | bioavailability [20]: 91% | AUC(0-inf) [21]: 26700 ng·h/mL | Cmax [22]: 732 ng/mL | Activity (Rattus norvegicus [23]): 78%

Cn1c2c(c3cc(S(=O)(=O)n4ccc5ccccc54)ccc31)C1CCC(C2)N1 (single isomer, unassigned; (+)) [listing 1 of 2 here]
permeability (Caco-2 [2]): 12 ×10⁻⁶ cm/s | Stability (Liver microsomes [3]): 86% | Stability (Liver microsomes [4]): 96% | Tmax [19]: 6 h | Cmax [22]: 41 ng/mL

Cn1c2c(c3cc(S(=O)(=O)c4c[nH]c5ccccc45)ccc31)C1CCC(C2)N1 (single isomer, unassigned; (+)) [listing 1 of 2 here]
permeability (Caco-2 [2]): 1.05 ×10⁻⁶ cm/s | Stability (Liver microsomes [3]): 57% | Stability (Liver microsomes [4]): 86%

Cn1c2c(c3cc(S(=O)(=O)c4ccc5[nH]ccc5c4)ccc31)C1CCC(C2)N1 (single isomer, unassigned; (+)) [listing 1 of 2 here]
Stability (Liver microsomes [3]): 91% | Stability (Liver microsomes [4]): 99%

Cn1c2c(c3cc(S(=O)(=O)c4c[nH]c5ccccc45)ccc31)C1CCC(C2)N1 (single isomer, unassigned; (+)) [listing 2 of 2 here]
Activity [5]: < 15%

Cn1c2c(c3cc(S(=O)(=O)c4ccc5[nH]ccc5c4)ccc31)C1CCC(C2)N1 (single isomer, unassigned; (+)) [listing 2 of 2 here]
Activity [5]: < 15%

Cn1c2c(c3cc(S(=O)(=O)c4cccc(C(F)(F)F)c4)ccc31)C1CCC(C2)N1 (single isomer, unassigned; (+)) [listing 2 of 2 here]
Activity (Rattus norvegicus [24]): Dose-dependent effect | Activity [5]: < 15%

Cn1c2c(c3cc(S(=O)(=O)c4cccc(Cl)c4)ccc31)C1CCC(C2)N1 (single isomer, unassigned; (+)) [listing 2 of 2 here]
Kb [25]: 4 nM | Activity [5]: < 15%

Cn1c2c(c3cc(S(=O)(=O)c4ccccc4)ccc31)C1CCC(C2)N1 (single isomer, unassigned; (+))
Activity [5]: < 15%

Cn1c2c(c3cc(S(=O)(=O)n4ccc5ccccc54)ccc31)C1CCC(C2)N1 (single isomer, unassigned; (+)) [listing 2 of 2 here]
Activity [5]: < 15%

Cn1c2c(c3cc(S(=O)(=O)c4cccc(Cl)c4)ccc31)C1CCC(C2)N1 (single isomer, unassigned; (-)) [listing 1 of 2 here]
Papp A→B [26]: 7.49 ×10⁻⁶ cm/s | remaining at 1 h [27]: 63% | remaining at 1 h [28]: 76% | efflux ratio [29]: 6

Cn1c2c(c3cc(S(=O)(=O)c4cccc(C(F)(F)F)c4)ccc31)C1CCC(C2)N1 (single isomer, unassigned; (-)) [listing 1 of 2 here]
Papp A→B [26]: 16.5 ×10⁻⁶ cm/s | remaining at 1 h [27]: 65% | Stability (Liver microsomes [4]): 78%

Cn1c2c(c3cc(S(=O)(=O)n4ccc5ccccc54)ccc31)C1CCC(C2)N1 (single isomer, unassigned; (-)) [listing 1 of 2 here]
Papp A→B [26]: 15 ×10⁻⁶ cm/s | remaining at 1 h [27]: 88% | remaining at 1 h [28]: 82%

Cn1c2c(c3cc(S(=O)(=O)c4c[nH]c5ccccc45)ccc31)C1CCC(C2)N1 (single isomer, unassigned; (-)) [listing 1 of 2 here]
permeability (Caco-2 [2]): 0.41 ×10⁻⁶ cm/s | Stability (Liver microsomes [3]): 34% | remaining at 1 h [28]: 72%

Cn1c2c(c3cc(S(=O)(=O)c4ccc5[nH]ccc5c4)ccc31)C1CCC(C2)N1 (single isomer, unassigned; (-)) [listing 1 of 2 here]
Papp A→B [26]: 0.55 ×10⁻⁶ cm/s | remaining at 1 h [27]: 77% | remaining at 1 h [28]: 89%

Cn1c2c(c3cc(S(=O)(=O)c4csc5ccccc45)ccc31)C1CCC(C2)N1 (single isomer, unassigned; (-)) [listing 1 of 2 here]
permeability (Caco-2 [2]): 0.24 ×10⁻⁶ cm/s | remaining at 1 h [27]: 67% | Stability (Liver microsomes [4]): 52%

Cn1c2c(c3cc(S(=O)(=O)c4c[nH]c5ccccc45)ccc31)C1CCC(C2)N1 (single isomer, unassigned; (-)) [listing 2 of 2 here]
Activity [5]: < 15%

Cn1c2c(c3cc(S(=O)(=O)c4ccc5[nH]ccc5c4)ccc31)C1CCC(C2)N1 (single isomer, unassigned; (-)) [listing 2 of 2 here]
Activity [5]: < 15%

Cn1c2c(c3cc(S(=O)(=O)c4cccc(C(F)(F)F)c4)ccc31)C1CCC(C2)N1 (single isomer, unassigned; (-)) [listing 2 of 2 here]
Activity [5]: < 15%

Cn1c2c(c3cc(S(=O)(=O)c4cccc(Cl)c4)ccc31)C1CCC(C2)N1 (single isomer, unassigned; (-)) [listing 2 of 2 here]
Kb [25]: 3.5 nM | Activity [5]: < 15%

Cn1c2c(c3cc(S(=O)(=O)c4ccccc4)ccc31)C1CCC(C2)N1 (single isomer, unassigned; (-))
Activity [5]: < 15%

Cn1c2c(c3cc(S(=O)(=O)c4csc5ccccc45)ccc31)C1CCC(C2)N1 (single isomer, unassigned; (-)) [listing 2 of 2 here]
Activity [5]: < 15%

Cn1c2c(c3cc(S(=O)(=O)n4ccc5ccccc54)ccc31)C1CCC(C2)N1 (single isomer, unassigned; (-)) [listing 2 of 2 here]
Activity [5]: < 15%
